Test results from ChEMBL document CHEMBL3272084, “Adamantane and protoadamantanealkanamines as potential anti-Parkinson agents” (J Med Chem, 1976).
Activity calls are given as the source filed them. No cut-off for these calls is given here.

Key:
[1] = Acute toxicity in ip dosed albino CFW mouse assessed as mortality measured over 48 hrs; assay type: organism-based; conditions: albino CFW, in vivo
[2] = Acute toxicity in po dosed albino CFW mouse assessed as mortality measured over 48 hrs; assay type: organism-based; conditions: albino CFW, in vivo
Mus musculus [3] = assay: Antidepressant activity in CFW mouse assessed as reversal of reserpine-induced hypothermia by measuring temperature index at 0.15 mmol/kg, sc measured every 30 mins up to 1.5 hrs; assay type: functional
Mus musculus [4] = assay: Antiparkinsonian activity in CFW mouse assessed as reversal of reserpine-induced catalepsy at 0.15 mmol/kg, sc measured every 30 mins up to 1.5 hrs; assay type: functional, organism-based
Mus musculus [5] = assay: Antidepressant activity in CFW mouse assessed as reversal of reserpine-induced hypothermia by measuring temperature index at 0.20 mmol/kg, sc measured every 30 mins up to 1.5 hrs; assay type: functional, organism-based
Mus musculus [6] = assay: Antiparkinsonian activity in CFW mouse assessed as reversal of reserpine-induced catalepsy at 0.20 mmol/kg, sc measured every 30 mins up to 1.5 hrs; assay type: functional, organism-based
Mus musculus [7] = assay: Antidepressant activity in CFW mouse assessed as reversal of reserpine-induced hypothermia by measuring temperature index at 0.04 mmol/kg, sc measured every 30 mins up to 1.5 hrs; assay type: functional
Mus musculus [8] = assay: Antiparkinsonian activity in CFW mouse assessed as reversal of reserpine-induced catalepsy at 0.08 mmol/kg, sc measured every 30 mins up to 1.5 hrs; assay type: functional, organism-based
Rattus norvegicus [9] = assay: Antiparkinsonian activity in Wistar rat assessed as reversal of reserpine-induced catalepsy at 0.11 mmol/kg, po measured every 30 mins up to 1.5 hrs; assay type: functional, organism-based
Mus musculus [10] = assay: Antiparkinsonian activity in CFW mouse assessed as reversal of reserpine-induced catalepsy at 0.14 mmol/kg, sc measured every 30 mins up to 1.5 hrs; assay type: functional, organism-based
Mus musculus [11] = assay: Antidepressant activity in CFW mouse assessed as reversal of reserpine-induced hypothermia by measuring temperature index at 0.14 mmol/kg, sc measured every 30 mins up to 1.5 hrs; assay type: functional
Rattus norvegicus [12] = assay: Potency index, ratio of compound to amantadine for antiparkinsonian activity in po dosed Wistar rat assessed as reversal of reserpine-induced catalepsy; assay type: functional
Mus musculus [13] = assay: Antiparkinsonian activity in CFW mouse assessed as reversal of reserpine-induced catalepsy at 0.02 mmol/kg, sc measured every 30 mins up to 1.5 hrs; assay type: functional, organism-based
Rattus norvegicus [14] = assay: Antiparkinsonian activity in Wistar rat assessed as reversal of reserpine-induced catalepsy at 0.16 mmol/kg, po measured every 30 mins up to 1.5 hrs; assay type: functional, organism-based
Mus musculus [15] = assay: Antidepressant activity in CFW mouse assessed as reversal of reserpine-induced hypothermia by measuring temperature index at 0.02 mmol/kg, sc measured every 30 mins up to 1.5 hrs; assay type: functional, organism-based
Mus musculus [16] = assay: Antidepressant activity in CFW mouse assessed as reversal of reserpine-induced hypothermia by measuring temperature index at 0.07 mmol/kg, sc measured every 30 mins up to 1.5 hrs; assay type: functional
Mus musculus [17] = assay: Antiparkinsonian activity in CFW mouse assessed as reversal of reserpine-induced catalepsy at 0.13 mmol/kg, sc measured every 30 mins up to 1.5 hrs; assay type: functional, organism-based
Mus musculus [18] = assay: Antidepressant activity in CFW mouse assessed as reversal of reserpine-induced hypothermia by measuring temperature index at 0.13 mmol/kg, sc measured every 30 mins up to 1.5 hrs; assay type: functional, organism-based
Rattus norvegicus [19] = assay: Antiparkinsonian activity in Wistar rat assessed as reversal of reserpine-induced catalepsy at 0.08 mmol/kg, po measured every 30 mins up to 1.5 hrs; assay type: functional, organism-based
Mus musculus [20] = assay: Antiparkinsonian activity in CFW mouse assessed as reversal of reserpine-induced catalepsy at 0.11 mmol/kg, sc measured every 30 mins up to 1.5 hrs; assay type: functional, organism-based
Mus musculus [21] = assay: Antidepressant activity in CFW mouse assessed as reversal of reserpine-induced hypothermia by measuring temperature index at 0.11 mmol/kg, sc measured every 30 mins up to 1.5 hrs; assay type: functional, organism-based
Rattus norvegicus [22] = assay: Antiparkinsonian activity in Wistar rat assessed as reversal of reserpine-induced catalepsy at 0.14 mmol/kg, po measured every 30 mins up to 1.5 hrs; assay type: functional, organism-based
Mus musculus [23] = assay: Antiparkinsonian activity in CFW mouse assessed as reversal of reserpine-induced catalepsy at 0.09 mmol/kg, sc measured every 30 mins up to 1.5 hrs; assay type: functional, organism-based
In short: (§1)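 Groups of five CFW mice were given reserpine 4 mg/kg sc, and catalepsy was assessed 2.5 h later. Reversal was scored 0–5: 0 no effect, 1 marginal, 2 significant, 3 marked, 4 approaching complete, 5 complete reversal.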

Mus musculus [24] = assay: Antiparkinsonian activity in CFW mouse assessed as reversal of reserpine-induced catalepsy at 0.32 mmol/kg, sc measured every 30 mins up to 1.5 hrs; assay type: functional, organism-based
Mus musculus [25] = assay: Antidepressant activity in CFW mouse assessed as reversal of reserpine-induced hypothermia by measuring temperature index at 0.32 mmol/kg, sc measured every 30 mins up to 1.5 hrs; assay type: functional, organism-based
Mus musculus [26] = assay: Antiparkinsonian activity in CFW mouse assessed as reversal of reserpine-induced catalepsy at 0.07 mmol/kg, sc measured every 30 mins up to 1.5 hrs; assay type: functional, organism-based; in short: as §1

CN1CCN(CC23CC4CC(CC(C4)C2O)C3)CC1.Cl (stereo not given)
LD50 at 48 h [1]: 900 µmol/kg | LD50 at 48 h [2]: 1200 µmol/kg | Activity (Mus musculus [3]): 5 | Activity (Mus musculus [4]): inactive

CNC1CC2CC3CC(C2)C1C3.Cl (stereo not given)
LD50 at 48 h [1]: 700 µmol/kg | LD50 at 48 h [2]: 2000 µmol/kg | Activity (Mus musculus [5]): inactive | Activity (Mus musculus [6]): Active

CNCCC12CC3CC(CC(C3)C1Br)C2.O=C(O)/C=C\C(=O)O (stereo not given)
Activity (Mus musculus [7]): 5 | LD50 at 48 h [1]: 400 µmol/kg | LD50 at 48 h [2]: 1600 µmol/kg | Activity (Mus musculus [8]): inactive | Activity (Rattus norvegicus [9]): Active

CNCC1CC2CC3CC(C2)C1C3.O=C(O)/C=C\C(=O)O (stereo not given)
LD50 at 48 h [1]: 500 µmol/kg | LD50 at 48 h [2]: 1000 µmol/kg | Activity (Mus musculus [10]): inactive | Activity (Mus musculus [11]): 5

CNCC12CC3CC(CC(C3)C1Cl)C2.Cl (stereo not given)
LD50 at 48 h [1]: 600 µmol/kg | Ratio (Rattus norvegicus [12]): 2 | LD50 at 48 h [2]: 1200 µmol/kg | Activity (Mus musculus [13]): inactive | Activity (Rattus norvegicus [14]): Active | Activity (Mus musculus [15]): inactive

CN1CCN(CC2(O)CC3CC4CC(C3)C2C4)CC1.Cl (stereo not given)
LD50 at 48 h [1]: 900 µmol/kg | LD50 at 48 h [2]: 2400 µmol/kg | Activity (Mus musculus [16]): 5 | Activity (Mus musculus [4]): inactive

Br.CN1CCN(CC23CC4CC(CC(C4)C2Br)C3)CC1 (stereo not given)
LD50 at 48 h [1]: 600 µmol/kg | LD50 at 48 h [2]: 1200 µmol/kg | Activity (Mus musculus [17]): inactive | Activity (Mus musculus [18]): inactive | Activity (Rattus norvegicus [19]): inactive

Cl.OCCNC1CC2CC3CC(C2)C1C3 (stereo not given)
Activity (Mus musculus [20]): inactive | LD50 at 48 h [1]: 600 µmol/kg | LD50 at 48 h [2]: 2600 µmol/kg | Activity (Mus musculus [21]): inactive

c1ccc(CCNC2CC3CC4CC(C3)C2C4)cc1 (stereo in doubt; 12)
Activity (Rattus norvegicus [22]): inactive | Activity (Mus musculus [23]): Active

CNCC1(O)CC2CC3CC(C2)C1C3.O=C(O)/C=C\C(=O)O (stereo not given)
LD50 at 48 h [1]: 1900 µmol/kg | LD50 at 48 h [2]: 3900 µmol/kg | Activity (Mus musculus [24]): inactive | Activity (Mus musculus [25]): inactive

CNCC12CC3CC(CC(C3)C1c1ccccc1)C2.Cl (stereo not given)
Activity (Mus musculus [16]): 5 | Activity (Rattus norvegicus [22]): inactive | Activity (Mus musculus [26]): inactive
